Measurements from ChEMBL document CHEMBL1123363, “(5-Amino-1,3-dimethyl-1H-pyrazol-4-yl)(2-fluorophenyl)methanones . A series of novel potential antipsychotic agents” (J Med Chem, 1986).
Calls of active or inactive are those of the source. No cut-off for these calls is given here.

What was measured:
Rattus norvegicus [1] = assay: Antagonized affect on the accumulation of the brain dopamine induced by butyrolactone (GBL) at 5 mg/kg after intraperitoneal administration; assay type: functional; set-up: scale not given: the % may be the effect or the level left
Rattus norvegicus [2] = assay: Suppression of conditional avoidance after peroral administration; assay type: functional; details: po
Summary of the method: (§1)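 Fasted male Wistar rats (150–250 g) were trained to jump to a platform at a buzzer to avoid grid shock (1.1 mA/s). After oral dosing they were tested every 20 min for 6 h over 19 trials, 10 rats per dose, each rat used once. Peak effect was the mean of the four consecutive trials with the largest effect, computed from response latency. ED50 read graphically from at least three doses.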

Dopamine receptor = assay: Binding affinity for dopamine receptor in rat striatal membrane using [3H]haloperidol as radioligand; assay type: cell membranes, Striatum
Summary of the method: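 Nonspecific binding defined with (+)-butaclamol at 0.1 μM final. IC50 fitted by nonlinear curve fit from four or five concentrations in triplicate.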

Mus musculus [3] = organism: Mus musculus; assay: Ability to inhibit locomotor activity using ataxia test.; assay type: functional; details: read-out: MED
Summary of the method: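 Male Swiss–Webster mice (20–30 g, unfasted), nine per dose in groups of three, dosed ip in 0.2% methocel (dose as parent compound) 1 h before testing. Ataxia was scored first on an inverted screen over 60 s as % of mice falling. […] ED50 from at least three doses.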

Rattus norvegicus [4] = assay: Compound was tested for serum prolactin assay method in rats at 1 mg/kg dose after peroral administration; assay type: functional; details: route oral
Summary of the method: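 Seven-week-old male Sprague–Dawley rats, five per group, were dosed orally and killed by decapitation 1 h later. Serum prolactin from trunk blood was measured by radioimmunoassay with [125I]-PRL and expressed as % of control (mean ± SEM).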

[5] = target: Beta-1 adrenergic receptor (Rattus norvegicus, UniProt P18090); assay: Binding affinity against beta-1 adrenergic receptor in rat brain using [3H]DHA; assay type: tissue-based
Summary of the method: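 β1 binding was run on rat cerebral cortex membranes from male Long–Evans rats (150–250 g) with [3H]dihydroalprenolol at 0.5 nM final. Nonspecific binding was defined with (−)-alprenolol at 1 μM final. IC50 from four or five concentrations by nonlinear curve fit.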

Rattus norvegicus [6] = assay: Compound was tested for its affect on the accumulation of the dopamine metabolite homovanillic acid (HAV) in the rat striatum at 1 mg/kg dose after peroral administration; assay type: functional; details: route oral
Summary of the method: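 Male Long–Evans rats were dosed orally and decapitated 2 h later. Striatal HVA was isolated on Sephadex G-10 and measured spectrofluorometrically, expressed as % control ± SEM.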

[7] = target: T1, Beta-2 adrenergic receptor (Rattus norvegicus, UniProt P10608); assay: (§2) Binding affinity against beta-2 adrenergic receptor in rat brain using [3H]DHA; assay type: tissue-based
Summary of the method: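 β2 sites in rat cerebellum membranes (male Long-Evans, 150–250 g) with [3H]dihydroalprenolol at 0.5 nM final. (-)-Alprenolol at 1 μM final defined the reference. IC50 from four or five concentrations by nonlinear curve fit.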

[8] = Inhibition of sidman avoid in squirrel monkeys after peroral administration; assay type: functional; details: po
Summary of the method: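 Mature squirrel monkeys, trained on a modified Sidman avoidance lever schedule, were dosed orally and tested in 6-h sessions. Inhibition was expressed as % of each animal's own nondrug responding. At least three doses were given to four animals, with sessions at least 1 week apart. ED50 from nonlinear regression.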

[9] = Compound was tested for inhibition of extrapyramidal side effect test in cebus monkey; assay type: functional; details: read-out: MED
Summary of the method: (§3)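 Groups of three to six were then dosed by gavage and observed hourly for 6–8 h for dystonia or dyskinesia. Any unequivocal sign counted as a positive response. Minimal effective dose was determined in at least three animals.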

Mus musculus [10] = assay: Compound was tested for inhibition of apomorphine-induced climbing in mice after intraperitoneal administration; assay type: functional; details: ip
Summary of the method: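 Male Swiss–Webster mice (25–35 g), ten per dose, acclimated 30 min in cylindrical cages, dosed ip, then given apomorphine 3 mg/kg sc 1 h later. Climbing scored in 30-s tests every 5 min for 30 min, starting 15 min after apomorphine. At least three doses; ED50 by nonlinear regression.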

Rattus norvegicus [11] = assay: The compound was tested for inhibition of conditional avoid in rats after peroral administration; assay type: functional; details: po; summary of the method: as §1
Rattus norvegicus [12] = organism: Rattus norvegicus; assay: Compound was tested for its potential to produce clonic seizures in rats; + indicates compound is causing seizures; assay type: functional, organism-based
Summary of the method: (§4)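 Any sign of seizure marked the compound as seizure-causing; the outcome was not quantified.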

Rattus norvegicus [13] = assay: Antagonized affect on the accumulation of the brain dopamine induced by butyrolactone (GBL) at 10 mg/kg after intraperitoneal administration; assay type: functional; set-up: scale not given: the % may be the effect or the level left
Rattus norvegicus [14] = organism: Rattus norvegicus; assay: Compound was tested for its potential to produce clonic seizures in rats; + indicates that they are causing seizures; assay type: functional, organism-based; summary of the method: as §4
[15] = target: T1, Beta-2 adrenergic receptor; assay: as §2; assay type: tissue-based; remark: listed apart in the source
Summary of the method: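 β2 binding on rat cerebellum membranes (male Long–Evans rats, 150–250 g) with [3H]dihydroalprenolol, 0.5 nM final. Nonspecific binding defined with (-)-alprenolol, 1 μM final. IC50 from four or five concentrations by nonlinear curve fit.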

Rattus norvegicus [16] = assay: Compound was tested for inhibition of conditional avoid in rats after peroral administration; assay type: functional; details: po
Summary of the method: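 Fasted male Wistar rats (150–250 g) trained to jump to a platform at a buzzer to avoid grid shock (1.1 mA/s). After oral dosing, tested every 20 min for 6 h over 19 trials, 10 rats per dose. Peak effect from four consecutive trials using response latency. ED50 read graphically from at least three doses.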

Mus musculus [17] = assay: Compound was tested for inhibition of locomotor activity and ataxia in mice after intraperitoneal administration; assay type: functional; details: ip
Summary of the method: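 Unfasted male Swiss–Webster mice (20–30 g), nine per dose in groups of three, given compound ip in 0.2% methocel 1 h before testing. Ataxia assessed by 60-s inverted screen test, then photocell actophotometer locomotion recorded over 60 min as percent inhibition versus vehicle. At least three doses.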

[18] = Extrapyramidal side effect test in cebus monkey; assay type: functional; details: read-out: MED; summary of the method: as §3
Canis familiaris = assay: Compound was tested for inhibition of emesis test in dogs administered perorally; antiemetic; assay type: functional, organism-based; details: Canis lupus familiaris
[19] = Compound was tested for inhibition of sidman avoid in squirrel monkeys after peroral administration; details: Saimiri, po
Adenylate cyclase = assay: The compound was tested for adenylate cyclase activity in rat corpus striatum; assay type: tissue-based
Summary of the method: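 Striatal homogenates from male Long–Evans rats (200–300 g). Test substance concentration varied with dopamine held at 20 μM. Cyclic AMP formed was measured by radioimmunoassay, in triplicate.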

[20] = Binding affinity against […] in rat striatal membrane using [3H]haloperidol

T1 sequence (P10608 whole entry): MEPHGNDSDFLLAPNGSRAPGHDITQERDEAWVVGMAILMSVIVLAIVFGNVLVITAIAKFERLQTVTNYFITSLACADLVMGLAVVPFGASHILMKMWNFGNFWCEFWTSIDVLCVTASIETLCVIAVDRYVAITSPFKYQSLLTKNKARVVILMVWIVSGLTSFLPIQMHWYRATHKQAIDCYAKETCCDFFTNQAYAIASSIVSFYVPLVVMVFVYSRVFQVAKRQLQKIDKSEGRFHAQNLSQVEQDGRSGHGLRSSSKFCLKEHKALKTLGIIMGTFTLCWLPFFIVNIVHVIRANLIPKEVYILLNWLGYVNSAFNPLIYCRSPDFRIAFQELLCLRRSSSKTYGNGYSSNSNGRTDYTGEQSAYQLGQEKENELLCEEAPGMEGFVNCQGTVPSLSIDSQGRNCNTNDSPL
Beta-1 adrenergic receptor, sequence (P18090 whole entry): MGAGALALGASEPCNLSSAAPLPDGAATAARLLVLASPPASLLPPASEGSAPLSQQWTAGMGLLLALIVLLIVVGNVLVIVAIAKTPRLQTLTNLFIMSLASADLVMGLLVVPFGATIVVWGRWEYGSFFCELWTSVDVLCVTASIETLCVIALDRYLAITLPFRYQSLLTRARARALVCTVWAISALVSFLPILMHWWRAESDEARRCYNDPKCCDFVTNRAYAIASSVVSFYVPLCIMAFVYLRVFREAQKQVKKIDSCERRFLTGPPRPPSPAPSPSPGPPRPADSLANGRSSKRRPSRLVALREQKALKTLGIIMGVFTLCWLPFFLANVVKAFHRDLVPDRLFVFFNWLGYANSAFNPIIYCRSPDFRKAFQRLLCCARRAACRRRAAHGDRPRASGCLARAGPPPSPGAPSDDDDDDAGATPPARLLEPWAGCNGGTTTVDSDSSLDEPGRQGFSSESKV

## CN1CCc2cccc3c2[C@H]1Cc1ccc(O)c(O)c1-3 [APOMORPHINE]
Rattus norvegicus [1]
  Control: 75%

## Cc1nn(C)c(NC(=O)CNCCCN2CCCCC2)c1C(=O)c1ccccc1F
Rattus norvegicus [2]
  ED50: 16 mg/kg
Dopamine receptor
  IC50: > 10 µM
Mus musculus [3]
  minimal effective dose: 100 mg/kg

## Cc1nn(C)c(NC(=O)CCN2CCCC2)c1C(=O)c1ccccc1F
Rattus norvegicus [2]
  ED50: 15 mg/kg
Dopamine receptor
  IC50: > 10 µM
Mus musculus [3]
  minimal effective dose: 100 mg/kg

## O=C(CCCN1CCC(O)(c2ccc(Cl)cc2)CC1)c1ccc(F)cc1 [HALOPERIDOL]
Rattus norvegicus [4]
  Control: 224%
[5]
  IC50: > 10 µM
Rattus norvegicus [6]
  Control: 348.9%
[7]
  IC50: > 10 µM

## CSc1ccc2c(c1)N(CCC1CCCCN1C)c1ccccc1S2 (stereo not given) [THIORIDAZINE]
[8]
  ED50: 4.3 mg/kg
[9]
  minimal effective dose: 2.5 mg/kg
Mus musculus [10]
  ED50: 3.4 mg/kg
Rattus norvegicus [11]
  ED50: 5.8 mg/kg

## Cc1nn(C)c(NC(=O)CNCCCN2CCCC(C)C2)c1C(=O)c1ccccc1F (stereo not given)
Rattus norvegicus [2]
  ED50: 100 mg/kg
Dopamine receptor
  IC50: > 10 µM
Mus musculus [3]
  minimal effective dose: 100 mg/kg

## Cc1nn(C)c(NC(=O)CN(C)CCCN2CCCCC2C)c1C(=O)c1ccccc1F (stereo not given)
Rattus norvegicus [2]
  ED50: 21 mg/kg
Dopamine receptor
  IC50: > 10 µM
Mus musculus [3]
  minimal effective dose: 30 mg/kg

## Cc1nn(C)c(N(C)C(=O)C(F)(F)F)c1C(=O)c1ccccc1F
Rattus norvegicus [12]
  Clonic seizures: causing seizures
Mus musculus [3]
  minimal effective dose: > 100 mg/kg

## CC(C)C[C@H]1C(=O)N2CCC[C@H]2[C@]2(O)O[C@](NC(=O)[C@@H]3C=C4c5cccc6[nH]c(Br)c(c56)C[C@H]4N(C)C3)(C(C)C)C(=O)N12 [BROMOCRIPTINE]
Rattus norvegicus [4]
  Control: 32.7%
Rattus norvegicus [13]
  Control: 82.4%

## Cc1nn(C)c(NC(=O)CN2CCCC2)c1C(=O)c1ccccc1F
Rattus norvegicus [2]
  ED50: 48 mg/kg
Dopamine receptor
  IC50: > 10 µM
Mus musculus [3]
  minimal effective dose: 30 mg/kg

## Cc1nn(C)c(NC(=O)C(F)(F)F)c1C(=O)c1ccccc1F
Rattus norvegicus [12]
  Clonic seizures: causing seizures
Mus musculus [3]
  minimal effective dose: < 10 mg/kg

## CNc1c(C(=O)c2ccccc2F)c(C)nn1C
Rattus norvegicus [12]
  Clonic seizures: causing seizures
Mus musculus [3]
  minimal effective dose: 30 mg/kg

## Cc1nn(C)c(NC(=O)C(Cl)Cl)c1C(=O)c1ccccc1F
Rattus norvegicus [14]
  Clonic seizures: causing seizures
Mus musculus [3]
  minimal effective dose: 30 mg/kg

## CCCNc1c(C(=O)c2ccccc2F)c(C)nn1C
Rattus norvegicus [12]
  Clonic seizures: causing seizures
Mus musculus [3]
  minimal effective dose: < 10 mg/kg

## Cc1nn(C)c(NC(=O)C(C)N2CCCC2)c1C(=O)c1ccccc1F (stereo not given)
Rattus norvegicus [2]
  ED50: > 100 mg/kg
Dopamine receptor
  IC50: > 10 µM
Mus musculus [3]
  minimal effective dose: 100 mg/kg

## Cc1nn(C)c(N(C)S(C)(=O)=O)c1C(=O)c1ccccc1F
Rattus norvegicus [12]
  Clonic seizures: causing seizures
Mus musculus [3]
  minimal effective dose: > 90 mg/kg

## Cc1nn(C)c(NC(=O)CNCCN(C(C)C)C(C)C)c1C(=O)c1ccccc1F
Rattus norvegicus [2]
  ED50: 71 mg/kg
Dopamine receptor
  IC50: > 10 µM
Mus musculus [3]
  minimal effective dose: 100 mg/kg

## CN1CCN(C2=Nc3cc(Cl)ccc3Nc3ccccc32)CC1 [CLOZAPINE]
[15]
  IC50: > 10 µM
Mus musculus [10]
  ED50: 10 mg/kg
Rattus norvegicus [16]
  ED50: 22 mg/kg
Mus musculus [17]
  ED50: 5.65 mg/kg
[18]
  minimal effective dose: > 30 mg/kg
Canis familiaris
  MED: Active
[19]
  ED50: 4.1 mg/kg

## Cc1nn(C)c(NC(=O)C(C)(C)N2CCCC2)c1C(=O)c1ccccc1F
Rattus norvegicus [2]
  ED50: > 56 mg/kg
Dopamine receptor
  IC50: > 10 µM
Mus musculus [3]
  minimal effective dose: > 100 mg/kg

## OCCN1CCN(CCCN2c3ccccc3Sc3ccc(C(F)(F)F)cc32)CC1 [FLUPHENAZINE]
Adenylate cyclase
  IC50: 0.08 µM

## Cc1nn(C)c(NC(=O)CNCCCN2CCC(C)CC2)c1C(=O)c1ccccc1F
Dopamine receptor
  IC50: > 10 µM
Mus musculus [3]
  minimal effective dose: 100 mg/kg

## Cc1nn(C)c(NC(=O)CNCCN2CCCCC2)c1C(=O)c1ccccc1F
Rattus norvegicus [2]
  ED50: 38 mg/kg
Dopamine receptor
  IC50: > 10 µM
Mus musculus [3]
  minimal effective dose: 30 mg/kg

## Cc1nn(C)c(NC(=O)CN2CCC3(CC2)C(=O)NCN3c2ccccc2)c1C(=O)c1ccccc1F
Rattus norvegicus [2]
  ED50: 15.5 mg/kg
Dopamine receptor
  IC50: > 10 µM
Mus musculus [3]
  minimal effective dose: 100 mg/kg

## Cc1nn(C)c(NC(=O)CN2CCC(c3ccccc3)CC2)c1C(=O)c1ccccc1F
Rattus norvegicus [2]
  ED50: 100 mg/kg
Dopamine receptor
  IC50: > 10 µM
Mus musculus [3]
  minimal effective dose: 30 mg/kg

## Cc1nn(C)c(NC(=O)CNCCCN(C)C)c1C(=O)c1ccccc1F
Rattus norvegicus [2]
  ED50: 56 mg/kg
Dopamine receptor
  IC50: > 10 µM
Mus musculus [3]
  minimal effective dose: 80 mg/kg

## Cc1nn(C)c(NC(=O)CNCCCNC(C)(C)C)c1C(=O)c1ccccc1F
Rattus norvegicus [2]
  ED50: 46 mg/kg
Mus musculus [3]
  minimal effective dose: 30 mg/kg
[20]
  IC50: > 10 µM

## Cc1nn(C)c(NC(=O)CN2CCCCC2)c1C(=O)c1ccccc1F
Rattus norvegicus [2]
  ED50: > 100 mg/kg
Dopamine receptor
  IC50: > 10 µM
Mus musculus [3]
  minimal effective dose: 30 mg/kg

## Cc1nn(C)c(N(C)C(=O)CNCCCN2CCCCC2C)c1C(=O)c1ccccc1F (stereo not given)
Rattus norvegicus [2]
  ED50: > 100 mg/kg
Dopamine receptor
  IC50: > 10 µM
Mus musculus [3]
  minimal effective dose: > 100 mg/kg

## CC(=O)Nc1c(C(=O)c2ccccc2F)c(C)nn1C
Rattus norvegicus [12]
  Clonic seizures: causing seizures
Mus musculus [3]
  minimal effective dose: 30 mg/kg
